Where a name gives a salt, the structure may show the parent alone. Calls of active or inactive are those of the source. The calls are words filed in the database; no cut-off is given here.
What was measured:
Type in all cases: functional, cell-based
A-375 [1] = experiment: Cytotoxicity against human A375 cells up to 100 uM after 48 hrs by MTT assay
Method in brief: (§1)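 Cell lines obtained from a provincial disease-control centre. Compounds (HPLC-DAD purity over 95%) dissolved in DMSO and tested against the cells. Viability read by MTT colorimetric assay and expressed as IC50. Doxorubicin HCl served as positive control and compound-free medium as negative control. Each test was run three times.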

KB [2] = experiment: Cytotoxicity against human KB cells up to 100 uM after 48 hrs by MTT assay; method in brief: as §1
BGC-823 [3] = experiment: Cytotoxicity against human BGC823 cells after 48 hrs by MTT assay; conditions: BGC-823, 48 h; method in brief: as §1
[4] = Cytotoxicity against human GHOST-R5X4 cells after 48 hrs by MTT assay; conditions: GHOST-R5X4, 48 h; method in brief: as §1
HepG2 [5] = experiment: Cytotoxicity against human HepG2 cells after 48 hrs by MTT assay; conditions: HepG2, 48 h; method in brief: as §1
A-375 [6] = experiment: Cytotoxicity against human A375 cells after 48 hrs by MTT assay; conditions: A-375, 48 h; method in brief: as §1
KB [7] = experiment: Cytotoxicity against human KB cells after 48 hrs by MTT assay; method in brief: as §1
HepG2 [8] = experiment: Cytotoxicity against human HepG2 cells up to 100 uM after 48 hrs by MTT assay; method in brief: as §1
BGC-823 [9] = experiment: Cytotoxicity against human BGC823 cells up to 100 uM after 48 hrs by MTT assay; method in brief: as §1
GHOST-R5X4 = experiment: Cytotoxicity against human GHOST-R5X4 cells up to 100 uM after 48 hrs by MTT assay; method in brief: as §1

| Compound | Activity (A-375 [1]) | Activity (KB [2]) | IC50 (BGC-823 [3]) [µM] | IC50 [4] [µM] | IC50 (HepG2 [5]) [µM] | IC50 (A-375 [6]) [µM] | IC50 (KB [7]) [µM] | Activity (HepG2 [8]) | Activity (BGC-823 [9]) | Activity (GHOST-R5X4) |
| --- | --- | --- | --- | --- | --- | --- | --- | --- | --- | --- |
| COC(=O)C(O)C(C)(O)Cc1ccc2c(c1O)C(=O)c1cccc(O)c1C2=O (centres undefined) | inactive | inactive | – | – | – | – | – | – | – | – |
| C[C@H]1O[C@H](O[C@]23C(=O)C[C@](C)(O)C[C@@]2(O)C=CC2=C3C(=O)c3cccc(O)c3C2=O)CC[C@H]1O [SAKYOMICIN C] | – | inactive | 11 | 14 | 17.4 | 17.5 | – | – | – | – |
| COc1cccc2c1C(=O)c1c(O)c3c(c(O)c1C2=O)C[C@@](O)(C(=O)CO)C[C@@H]3O[C@H]1C[C@H](N)[C@H](O)[C@H](C)O1 [DOXORUBICIN HYDROCHLORIDE] | – | – | 0.01 | 5.73 | 1.11 | 0.73 | 0.01 | – | – | – |
| C[C@@]1(O)Cc2ccc3c(c2C(=O)[C@@H]1O)C(=O)c1cccc(O)c1C3=O | inactive | inactive | – | 37.6 | – | – | – | inactive | inactive | – |
| C[C@]1(O)CC(=O)c2c(ccc3c2C(=O)c2cccc(O)c2C3=O)C1 [TETRANGOMYCIN] | inactive | – | 36.1 | 17.7 | – | – | 23.7 | inactive | – | – |
| Cc1cc(O[C@@H]2O[C@@H](C)[C@H](O)[C@@H](O)[C@H]2O)c2c3c(c(O)cc2c1)C(=O)c1c(O)cccc1C3=O | inactive | inactive | – | – | – | – | – | – | – | – |
| COc1cccc2c1C(=O)c1ccc3cc(C)cc(O)c3c1C2=O | inactive | inactive | – | 89 | – | – | – | inactive | inactive | – |
| C[C@H]1O[C@H](O[C@]23C(=O)[C@@H](O)[C@](C)(O)C[C@@]2(O)C=CC2=C3C(=O)c3cccc(O)c3C2=O)CC[C@H]1O [SAKYOMICIN A] | inactive | inactive | 15.1 | – | 34.9 | – | – | – | – | inactive |

Source: ChEMBL document CHEMBL2203202, “Angucyclines from an insect-derived actinobacterium Amycolatopsis sp. HCa1 and their cytotoxic activity” (Bioorg Med Chem Lett, 2012)
